Screening results (PubChem BioAssay)
OX1R antag-1: human HCRTR1 antagonism; O43613; CHO/OX1R cells, Fluo-8 calcium fluorescence, orexin A; inhibition, % at 5 µM; 330,000 tested, 0.43% active; AID 434989;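 active = inhibition above its plate's threshold, mean inhibition of all tested compounds on the plate plus 3 SD, cut at about 37% in these data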;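 also: 0% = orexin A challenge wells and 100% = SB-334867-A antagonist wells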
CHO parental Ca: counter-screen: ATP calcium response change in parental CHO cells. parental CHO-K1, ATP-induced calcium, Fluo-8 fluorescence. AID 463079. 330,000 tested, 0.63% active. inhibition, % at 5.6 µM;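 active = inhibition above that plate's mean sample inhibition plus 3 SD, cut at about 26% in these data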;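 also: 0% = ATP-challenged DMSO wells and 100% = DMSO wells without ATP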
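Assay system: untransfected parental CHO cell line. Also added: ATP agonist challenge. Dosing: one dose, 5.6 µM nominal. Measured by: Fluo-8 fluorescence. Read-out: % inhibition. Benchmarks: ATP wells versus no-ATP DMSO wells. Repeats: no replicates.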
GalR3 antag: antagonists of human GalR3 | inhibition, % at 3 µM | HEK293 GalR3-CNG cAMP membrane potential fluorescence; galR3 body fused to GalR1 C-terminus | 360,000 tested, 0.44% active | O60755;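 active = inhibition above the screen-wide average plus 3 SD, cut at about 13% in these data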;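 also: forskolin and galanin both at EC90 stimulate the cells; cAMP rise reported by CNG channel membrane potential dye signal; 0% = forskolin plus galanin with DMSO and 100% = forskolin alone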
Target sequence (O60755 1-299 limits assumed): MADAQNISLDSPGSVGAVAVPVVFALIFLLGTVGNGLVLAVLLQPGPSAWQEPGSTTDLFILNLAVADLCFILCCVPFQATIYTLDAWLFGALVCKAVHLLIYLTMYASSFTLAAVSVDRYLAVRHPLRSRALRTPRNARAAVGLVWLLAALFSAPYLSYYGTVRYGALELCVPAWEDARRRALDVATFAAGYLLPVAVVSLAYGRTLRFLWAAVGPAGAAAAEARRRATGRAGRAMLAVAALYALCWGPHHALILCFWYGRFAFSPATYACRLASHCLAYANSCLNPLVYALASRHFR
OX1R antag-2: antagonists of human orexin 1 receptor (OX1R). OX1R-expressing cells, FRET antagonist read-out. 330,000 tested, 1.8% active. inhibition, % at 6.6 µM. AID 485270; in the data active = inhibition mostly above about 38%, no sharp cut-off; inactive = mostly below about 40%;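 also: 0% = agonist challenge alone and 100% = reference antagonist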
TAAR1 agonist: human TAAR1 agonism; Q96RJ0; CHO RD-HGA16 TAAR1, Fluo-8 calcium fluorescence; vehicle wells 0%, saturating PEA agonist 100%; AID 624467; activation, % at 3 µM; 360,000 tested, 0.99% active;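 active = activation above the mean activation of all test compounds in the run plus 3 SD, cut at about 38% in these data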
Target sequence (Q96RJ0 whole entry, looked up): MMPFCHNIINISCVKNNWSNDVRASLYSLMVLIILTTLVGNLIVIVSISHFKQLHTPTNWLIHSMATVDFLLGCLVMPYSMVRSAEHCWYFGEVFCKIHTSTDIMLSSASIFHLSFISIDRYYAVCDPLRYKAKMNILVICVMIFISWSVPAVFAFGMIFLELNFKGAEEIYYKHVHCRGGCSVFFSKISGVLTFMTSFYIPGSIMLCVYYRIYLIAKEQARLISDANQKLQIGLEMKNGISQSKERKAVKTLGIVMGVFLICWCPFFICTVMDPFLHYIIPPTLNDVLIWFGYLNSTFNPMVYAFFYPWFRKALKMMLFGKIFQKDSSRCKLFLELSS
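Repeats: no replicates (n 1) | Material: CHO-derived RD-HGA16 cells with stable Gα16 and human TAAR1 | Technique: Kinetic Fluo-8 calcium fluorescence | Schedule: 17-24 h seeding, 75 min 37 °C dye, 30 min RT | Evaluation: % activation from peak over basal fluorescence ratio, DMSO-to-PEA scaled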
TAAR1 antag: antagonists of human TAAR1; 360,000 tested, 1.5% active; inhibition, % at 3 µM; AID 624466; CHO RD-HGA16 TAAR1, Fluo-8 calcium fluorescence, antagonist; Q96RJ0;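 active = inhibition above a per-plate cutoff, the mean inhibition of test compounds on that plate plus 3 SD, cut at about 49% in these data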;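 also: 0% = DMSO plus EC80 beta-PEA response and 100% = DMSO alone without agonist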
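test system = CHO RD-HGA16 cells bearing hTAAR1 | replication = singlicate | controls = DMSO-only wells and EC80 β-PEA-stimulated wells | reagent = EC80 β-phenethylamine stimulus | read-out basis = percent inhibition of PEA-evoked calcium signal, max/basal emission ratio | schedule = seeding 17-24 h prior, 75-min 37 °C, 30-min RT dye loading | signal = kinetic Fluo-8 calcium fluorescence measurement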
GalR3 conf: confirmation of human galanin receptor 3 antagonists. inhibition, % at 3 µM. HEK293 GalR3 CNG cAMP biosensor, membrane potential fluorescence; galR3 fused to GalR1 carboxy tail; challenged with forskolin and galanin at EC90. AID 652245. shares compounds with GalR3 antag. 1,600 tested, 59% active;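 active = inhibition above the primary screen's cutoff, the mean inhibition of all screened compounds plus 3 SD, cut at about 13% in these data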;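 also: 0% = forskolin plus galanin and 100% = forskolin alone with DMSO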
CNG parental: counter-screen for GalR3 antagonists: nonspecific agonists in parental HEK-CNG cells; shares compounds with GalR3 antag; HEK293-CNG parental cells, cAMP membrane potential fluorescence; normalised: DMSO wells 0%, forskolin wells 100%; activation, % at 3 µM; 1,600 tested, 10% active; AID 652268; in the data active = activation above about 1.3%
An asterisk follows results filed as active; . = no result given. Only some compounds are listed: those with a hit (about 4.2% of all), similar ones and a draw of the others.

SMILES | OX1R antag-1 | CHO parental Ca | GalR3 antag | OX1R antag-2 | TAAR1 agonist | TAAR1 antag | GalR3 conf | CNG parental
COC(=O)c1cccc(Nc2ccc([N+](=O)[O-])cn2)c1 | -14 | -1 | -5 | 18 | 3 | 9 | . | .
OCC1(Cc2cccc(F)c2)CCN(Cc2cccc3nccnc23)CC1 | -20 | -9 | -3 | 25 | 1 | -3 | . | .
COc1cc2c3c(c1)C(C)=CC(C)(C)N3C(=O)C2=O | -9 | -13 | 14* | 3 | -2 | -14 | 9 | 1
Cc1ccc(C)c(NS(=O)(=O)c2ccc(-n3cccn3)cc2)c1 | . | . | -7 | . | 1 | 2 | . | .
CCC(=O)c1ccc(OCC(=O)Nc2ccc3c(c2)OCCO3)cc1 | -1 | -9 | 0 | 21 | 1 | -5 | . | .
Nc1nc(-c2ccc3c(c2)OCCO3)cs1 | -18 | -16 | 23* | 27 | 0 | -1 | 29* | 0
CC1Cc2ccccc2N1C(=O)COC(=O)c1c2c(nc3ccccc13)CCCCC2 (stereo not drawn) | -32 | -33 | -5 | 30 | 1 | 42 | . | .
O=C(COC(=O)/C=C/c1cccc(Cl)c1)Nc1ccc2[nH]c(=O)[nH]c2c1 | -17 | 5 | 35* | 11 | 2 | -16 | 44* | 6.9*
COc1ccc(CC(=O)OCc2cc3ccccc3[nH]c2=O)cc1 | -11 | -5 | . | 7 | 17 | 5 | 2 | 0
COc1ccc(NC(=O)CN2c3cccc4cccc(c34)S2(=O)=O)cc1OC | . | . | -4 | . | 6 | 0 | . | .
O=C(N/N=C/c1cc(Cl)ccc1O)C(=O)Nc1ccccc1OC(F)(F)C(F)F | -3 | -15 | 22* | 69* | 3 | 30 | 66* | -1
Cc1ccc(-n2sc3ccccc3c2=O)cc1 | 19 | 32 | -5 | 25 | 26 | -1 | . | .
Clc1ccccc1-c1nnc2sc(-c3ccncc3)nn12 | -12 | -9 | 5 | 8 | -1 | 14 | . | .
CN(Cc1c(F)cccc1Cl)C(=O)c1cccc(S(=O)(=O)N2CCN(Cc3ccccc3)CC2)c1 | . | . | -4 | . | 9 | 21 | . | .
COc1ccc(-c2nnn(CC(=O)N(CCN3CCOCC3)C(C(=O)NC3CCCCC3)c3ccco3)n2)cc1 (stereo not drawn) | -15 | -19 | -5 | 18 | 6 | 10 | . | .
O=C(/C=C/c1ccc2ccccc2n1)N1CCN(c2ccccc2)CC1 | -17 | 1 | -9 | 36 | 8 | -2 | . | .
COc1cccc(-c2ccc(-c3noc(-c4cccs4)n3)c(OC)n2)c1 | -20 | -10 | 15* | 12 | 2 | -31 | 13* | 1
Cn1c(CNC(=O)c2cccs2)nnc1SCC(=O)Nc1ccc(Cl)cc1 | -13 | -20 | -2 | 2 | 5 | -9 | . | .
Cn1c(SCC(=O)NC2CC2)nnc1-c1cccs1 | -7 | -2 | 14* | 6 | 3 | -2 | 7 | 0
CC(C)(CNC(=O)/C=C/c1ccc(F)cc1)CNC(=O)/C=C/c1ccc(F)cc1 | 7 | -9 | 31* | 22 | 9 | 34 | 15* | 0
Cc1ccccc1N(C(=O)Cc1cccs1)C(C(=O)NCC1CCCO1)c1cccnc1 (stereo not drawn) | -11 | -15 | -1 | 18 | 3 | 4 | . | .
O=C(CN1CCCCCC1)Nc1ccc([N+](=O)[O-])cc1Cl | -17 | -12 | -3 | 13 | 4 | 5 | . | .
COc1cccc2[nH]c3c(N4CCC(C)CC4)ncnc3c12 | -22 | -20 | 86* | 7 | 10 | 6 | 96* | 1
COc1ccccc1NC(=O)Nc1nnc(C(C)C)s1 | -19 | -13 | -3 | 17 | 6 | -8 | . | .
CCC(=O)OCCNc1cc(Sc2nc3ccccc3[nH]2)c2nonc2c1[N+](=O)[O-] | 30 | 61* | 35* | 93* | 11 | 20 | 32* | 0
SMILES | OX1R antag-1 | CHO parental Ca | GalR3 antag | OX1R antag-2 | TAAR1 agonist | TAAR1 antag | GalR3 conf | CNG parental
CCC(C)[C@H](NC(=O)NCc1ccccc1Cl)C(=O)OC (stereo partly drawn) | -22 | -12 | -10 | -3 | 12 | -8 | . | .
O=C1c2ccccc2C(=O)N1CCC#Cc1ccc2cc(CCO)oc(=O)c2c1 | 12 | 1 | 13* | 9 | 20 | 72* | 4 | 0
S=C(NCCc1ccccc1)Nc1cccc2cnccc12 | 26 | 52* | 33* | 44 | 51* | 6 | 103* | 0
NCCCC[C@@H]1NC(=O)[C@H](CCC(=O)O)NC(=O)c2cc([N+](=O)[O-])cc(I)c2SC[C@@H](C(=O)NCC(N)=O)NC1=O | -3 | 1 | 2 | 42 | 0 | 2 | . | .
COc1cccc(CNS(=O)(=O)c2ccc3c(c2)NC(=O)CS3)c1 | -14 | -6 | -6 | 13 | 4 | 3 | . | .
O=P(Cc1cc[n+]([O-])cc1)(c1ccccc1)c1ccccc1 | -8 | -4 | -3 | 16 | 1 | -4 | . | .
Cc1ccc(CNC(=O)c2ccc(CNc3c(N4CCCC4)c(=O)c3=O)cc2)cc1 | -18 | 1 | 13* | 8 | 3 | -12 | 7 | -1
CC(=O)Nc1ccc(N(C(=O)c2cnccn2)C(C(=O)NC2CCCCC2)c2ccc(O)cc2)cc1 (stereo not drawn) | -9 | -1 | -8 | 9 | 1 | -5 | . | .
Cc1ccc(NS(=O)(=O)c2ccc(C(=O)N3CCC3)cc2)cc1 | -27 | -8 | -3 | 15 | 12 | -18 | . | .
COc1ccc(Cl)cc1C(=O)Nc1ccc(NC(C)=O)cc1 | 3 | 0 | 3 | 29 | 0 | 5 | . | .
COc1cc(C2c3c(-c4cc(Cl)c(C)cc4O)n[nH]c3C(=O)N2Cc2cccnc2)ccc1O (stereo not drawn) | -19 | -7 | 33* | 1 | 10 | 1 | 24* | 0
NS(=O)(=O)c1cc(C(=O)OCC(=O)c2ccccc2)c(Cl)cc1Cl | -18 | -14 | 9 | 19 | 7 | 11 | . | .
C=C1CC(COc2ccc3c(C)c(Cl)c(=O)oc3c2)(c2ccccc2)OC1=O (stereo not drawn) | . | . | 37* | . | 3 | 7 | 18* | 2.9*
Cn1c(CN(O)S(=O)(=O)c2ccc(Cl)cc2)nnc1C(F)(F)F | 5 | -2 | -3 | 5 | 1 | -5 | . | .
COc1ccc(C(=O)NC(=S)Nc2ccc(CN3CCCCC3)cc2)cc1Cl | -16 | -10 | 15* | -8 | 1 | -20 | 7 | 9.7*
CC(=O)Nc1ccc(/C=N\NC(=O)CNS(=O)(=O)c2ccc([N+](=O)[O-])cc2)cc1 | 1 | -1 | -2 | 35 | 0 | 11 | . | .
